Screening results: PubChem, Broad Institute
ERAP1 HTS inh = blocks human ERAP1 aminopeptidase activity; 0.15% of 340,000 active; AID 652197; Q9NZ08; inhibition, % at 10.7 µM; recombinant ERAP1, Leu-AMC fluorescence, 60 min;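 active means mean replicate inhibition of at least 30%, or all replicates individually reaching that 30% level; inactive means mean below 30% and not every replicate reaching it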;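 further: 0% = neutral control wells and 100% = L-leucinethiol positive control wells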
S100A4 MyoIIA = inhibitors of human S100A4 binding to myosin IIA peptide; S100A4/TAMRA-MyoIIA peptide fluorescence polarization; AID 652163; inhibition, % at 10.7 µM; P26447; 0.14% of 360,000 active;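 active means mean inhibition of at least 70% across replicates, with every replicate also reaching that level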
Target sequence (P26447 whole entry, looked up): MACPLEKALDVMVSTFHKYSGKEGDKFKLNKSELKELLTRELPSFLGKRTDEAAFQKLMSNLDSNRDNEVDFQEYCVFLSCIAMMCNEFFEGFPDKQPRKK
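assay system = human S100A4 monomer with TAMRA-labelled myosin IIA peptide | also added = labelled myosin peptide probe, 5 nM | incubation = 5 min between mix addition and reading | control set = DMSO and TFP controls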
SIRT5 inh = sirtuin-5 (human) deacylase inhibition | 1.1% of 330,000 active | inhibition, % at 15 µM | Purified SirT5, succinyl-peptide AMC, trypsin-coupled fluorescence | AID 652115 | Q9NXA8; in the data active means inhibition above about 15%
Target sequence (Q9NXA8 whole entry, looked up): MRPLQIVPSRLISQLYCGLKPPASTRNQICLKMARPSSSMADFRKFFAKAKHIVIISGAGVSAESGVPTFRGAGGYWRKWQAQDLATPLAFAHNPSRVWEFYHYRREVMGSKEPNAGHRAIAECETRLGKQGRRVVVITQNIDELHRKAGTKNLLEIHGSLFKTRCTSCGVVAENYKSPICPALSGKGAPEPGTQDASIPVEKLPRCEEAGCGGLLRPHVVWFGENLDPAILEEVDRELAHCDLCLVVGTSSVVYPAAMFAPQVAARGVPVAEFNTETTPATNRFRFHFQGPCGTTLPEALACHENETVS
CFTR F508del cor = correctors of CFTR F508del function in bronchial epithelial cells; CFBE cells, YFP halide quenching; stimulated with forskolin plus potentiator P3; % fluorescence drop versus neutral controls; 0.36% of 350,000 active; AID 720511; activity (quench increase), % at 7.58 µM;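 active means mean added fluorescence quench of at least 8% versus neutral control, with both replicates also reaching 8%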;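 further: cells transiently co-express mutant CFTR-F508del with the halide-sensitive YFP; corrector assay measuring rescue of mutant channel to the surface after 24 h compound exposure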
rRNA inh HTS = inhibits bacterial ribosomal RNA function over humanized ribosomes. 1.6% of 350,000 active. E. coli WT GFP vs humanized-ribosome RFP mutants, fluorescence, 24 h; active compounds read low; DMSO median 0, no signal -100. GFP signal change (wild-type ribosome), % (no concentration beside the values);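 active means significant combined selectivity score with lowered wild-type GFP, culture density cut under 30%, mutant RFP and density less affected; inactive means any of these conditions unmet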
* hit, by the source's call. A selection: hits, their analogues and other compounds. The true share with any hit is near 3.1%.

CC(C)C[C@H]1CNC(=O)C(=O)N1C[C@@H]1CCCN1C[C@H](Cc1ccc(O)cc1)N1C[C@H](Cc2ccccc2)N(CC2CCCCC2)C(=O)C1=O was read as ERAP1 HTS inh -4, S100A4 MyoIIA 6, SIRT5 inh 3, CFTR F508del cor 3 and rRNA inh HTS -29*.
CN(c1ccccc1)S(=O)(=O)c1ccc(NC(=O)c2ccc(F)cc2)cc1 was read as ERAP1 HTS inh -2, S100A4 MyoIIA 0, SIRT5 inh -2, CFTR F508del cor -1 and rRNA inh HTS -28*.
`CN(C)S(=O)(=O)c1ccc2c(c1)C(=O)c1cc(S(=O)(=O)N(C)C)ccc1CC2` gave ERAP1 HTS inh -3, S100A4 MyoIIA -2, CFTR F508del cor -1 and rRNA inh HTS 9.
COc1cc(/C=N/NC(=O)c2cc(-c3c(C)nn(-c4ccccc4)c3C)n[nH]2)ccc1O was read as ERAP1 HTS inh -1, S100A4 MyoIIA 0, SIRT5 inh 0, CFTR F508del cor 14* and rRNA inh HTS -53.
`CO[C@@H]1CC[C@@H]2CCN(C)C(=O)C[C@H](c3ccccc3)CN(C)C(=O)c3cccc(C#N)c3OC[C@@H]1O2` gave ERAP1 HTS inh -1, S100A4 MyoIIA 0, SIRT5 inh 25* and rRNA inh HTS -1.
`COc1cccc(CN2[C@H](CO)[C@@H](c3ccccc3)C23CN(C(=O)C2CCC2)C3)c1` gave ERAP1 HTS inh 4, S100A4 MyoIIA 7, SIRT5 inh 24*, CFTR F508del cor -2 and rRNA inh HTS 6.
For COc1ccc(S(=O)(=O)N(C)C[C@H]2OCCCC[C@H](C)Oc3ccc(NC(=O)Nc4ccc(C(F)(F)F)cc4)cc3C(=O)N([C@@H](C)CO)C[C@H]2C)cc1 the results were ERAP1 HTS inh -3, S100A4 MyoIIA -2, SIRT5 inh -11, CFTR F508del cor 0 and rRNA inh HTS 2.
Cc1noc(C)c1NC(=O)Nc1ccc2c(c1)C(=O)N([C@H](C)CO)C[C@H](C)[C@@H](CN(C)C(=O)CCCN(C)C)OCCCC[C@@H](C)O2 was read as ERAP1 HTS inh 0, S100A4 MyoIIA 8, SIRT5 inh 0, CFTR F508del cor -3 and rRNA inh HTS 1.
Screening COc1ccc(NC(=O)N(C)C[C@@H]2Oc3ccc(NC(=O)C4CCCCC4)cc3C(=O)N([C@H](C)CO)C[C@H]2C)cc1 returned ERAP1 HTS inh -3, S100A4 MyoIIA 13, SIRT5 inh -3, CFTR F508del cor -1 and rRNA inh HTS 3.
Oc1ccc(-c2n[nH]c(C(F)(F)F)c2-c2ccccc2)c(O)c1 was read as ERAP1 HTS inh 1, S100A4 MyoIIA -7, SIRT5 inh 44*, CFTR F508del cor 6 and rRNA inh HTS -51.
`CCCn1c(=O)c2ccccc2n2c(SCCOc3ccc(C)cc3)nnc12` gave ERAP1 HTS inh 1, S100A4 MyoIIA 5, SIRT5 inh 2, CFTR F508del cor 2 and rRNA inh HTS -3.
Screening CC(C)NC(=O)N(C)C[C@@H]1Oc2ccc(NC(=O)Cc3cn(C)c4ccccc34)cc2C(=O)N([C@@H](C)CO)C[C@H]1C returned ERAP1 HTS inh -4, S100A4 MyoIIA -3, SIRT5 inh 0, CFTR F508del cor 4 and rRNA inh HTS 3.
Screening CCCNC(=O)N(C)C[C@H]1Oc2cc(-c3cccnc3)ccc2S(=O)(=O)N([C@H](C)CO)C[C@@H]1C returned ERAP1 HTS inh 0, S100A4 MyoIIA 6, SIRT5 inh -2, CFTR F508del cor 0 and rRNA inh HTS 0.
Screening Cc1ccc(S(=O)(=O)N2CCN(Cc3ccco3)CC2)cc1C returned ERAP1 HTS inh -2, S100A4 MyoIIA -2, SIRT5 inh -1, CFTR F508del cor -10 and rRNA inh HTS -6.
For C[C@H](NC(=O)C[C@H]1CC[C@@H](NC(=O)c2cccnc2)[C@@H](CO)O1)c1ccccc1 the results were ERAP1 HTS inh -1, S100A4 MyoIIA 15, SIRT5 inh -1, CFTR F508del cor 1 and rRNA inh HTS 2.
`COC(=O)[C@]1(C)N[C@H](CN(C)S(=O)(=O)c2ccc(OC(F)(F)F)cc2)[C@@H]2C(=O)N(Cc3ccccc3)C(=O)[C@@H]21` gave ERAP1 HTS inh 0, S100A4 MyoIIA -3, SIRT5 inh 3, CFTR F508del cor 1 and rRNA inh HTS -21*.
`O=C(C[C@H]1CC[C@H]2[C@@H](COC[C@@H](O)CN2Cc2ccccc2)O1)NCCc1ccccc1` gave ERAP1 HTS inh -2, S100A4 MyoIIA 21, SIRT5 inh 1, CFTR F508del cor 2 and rRNA inh HTS -7.
O=C(NN1C(=O)/C(=C/C=C/c2ccccc2)SC1=S)c1ccncc1 was read as ERAP1 HTS inh 7, S100A4 MyoIIA 43, SIRT5 inh 22*, CFTR F508del cor 0 and rRNA inh HTS -19.
Screening C/C=C/c1ccc2c(c1)O[C@@H](CN(C)Cc1ccccc1)[C@@H](C)CN([C@@H](C)CO)S2(=O)=O returned ERAP1 HTS inh 2, S100A4 MyoIIA 1, SIRT5 inh 2, CFTR F508del cor 4 and rRNA inh HTS -6.
`C[C@H](CO)N1C[C@H](C)[C@@H](CN(C)C(=O)c2cnccn2)Oc2ncc(C#CCN(C)C)cc2C1=O` gave ERAP1 HTS inh 0, S100A4 MyoIIA -13, SIRT5 inh 2, CFTR F508del cor -3 and rRNA inh HTS 7.
`O=C(CN1CCOCC1)NCC[C@@H]1CC[C@@H](NS(=O)(=O)c2ccc(Cl)cc2)[C@H](CO)O1` gave ERAP1 HTS inh -3, S100A4 MyoIIA 8, SIRT5 inh -4, CFTR F508del cor 1 and rRNA inh HTS 2.
For Cc1ccc(/C=N/NC(=O)c2nnn(-c3nonc3N)c2CSc2ccccc2)cc1 the results were S100A4 MyoIIA -1, CFTR F508del cor -1 and rRNA inh HTS -2.
For Cc1cn(CC(=O)NCCCn2ccnc2)c(=O)[nH]c1=O the results were S100A4 MyoIIA 2, SIRT5 inh 15*, CFTR F508del cor 0 and rRNA inh HTS 28.
`CCc1noc(C)c1C(=O)NNC(=O)COc1ccc(C)cc1` gave ERAP1 HTS inh 0, S100A4 MyoIIA -29, SIRT5 inh 15*, CFTR F508del cor 1 and rRNA inh HTS 5.
Screening CC1(C)CC2CC(C)(CN2C(=O)c2ccc([N+](=O)[O-])cc2)C1 (stereo not given) returned ERAP1 HTS inh 4, S100A4 MyoIIA -1, SIRT5 inh 21*, CFTR F508del cor -1 and rRNA inh HTS 17.
`O=C(NCC[C@H]1CC[C@@H](NC(=O)Nc2cc(F)ccc2F)[C@H](CO)O1)Nc1ccc(F)cc1` gave ERAP1 HTS inh 1, S100A4 MyoIIA -13, SIRT5 inh 33*, CFTR F508del cor -1 and rRNA inh HTS -7.
For CCn1c(O)c(N=Nc2ccc(Cl)c(C(=O)O)c2)c2ccccc21 the results were ERAP1 HTS inh 19, S100A4 MyoIIA 3, SIRT5 inh 6, CFTR F508del cor -1 and rRNA inh HTS -15.
